Only some compounds are listed: those with a hit (about 2.5% of all), similar ones and a draw of the others.
OX1R antag-1: blocks the human orexin 1 receptor; OX1R-expressing cells, FRET antagonist read-out; 330,000 tested, 1.8% active; O43613; inhibition, % at 6.6 µM; in the data active = inhibition mostly above about 38%, no sharp cut-off; inactive = mostly below about 40%;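 also: 0% = agonist challenge alone and 100% = reference antagonist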
OX1R antag-2: antagonists of human orexin 1 receptor; CHO/OX1R cells, Fluo-8 calcium fluorescence, orexin A; AID 434989; inhibition, % at 5 µM; 330,000 tested, 0.43% active; O43613;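 active = inhibition above its plate's threshold, mean inhibition of all tested compounds on the plate plus 3 SD, cut at about 37% in these data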;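 also: 0% = orexin A challenge wells and 100% = SB-334867-A antagonist wells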
zfTRPN1 agonist: zebrafish TRPN1 (NompC) channel agonism; HEK293 zebrafish TRPN1-YFP, Fluo-8 calcium fluorescence; 100% = response to 87 µM carbachol; activation, % at 3 µM; 220,000 tested, 0.18% active; AID 1424;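 active = activation above its plate's cutoff, the mean activation of test wells on that plate plus 3 SD, cut at about 19% in these data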;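 also: 0% = DMSO alone and 100% = 87 µM carbachol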
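Control set: carbachol 87 µM as high control, DMSO as low control; system: HEK293 stable line with zebrafish TRPN1-YFP; read-out: % activation versus carbachol response; detection: intracellular calcium fluorescence with Fluo-8; doses: single test compound dose, 3 µM nominal, 0.3% DMSO; schedule: dye 1 h 37 °C plus 30 min RT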
CHO parental Ca: counter-screen: ATP calcium response change in parental CHO cells; parental CHO-K1, ATP-induced calcium, Fluo-8 fluorescence; AID 463079; 330,000 tested, 0.63% active; inhibition, % at 5.6 µM;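 active = inhibition above that plate's mean sample inhibition plus 3 SD, cut at about 26% in these data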;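 also: 0% = ATP-challenged DMSO wells and 100% = DMSO wells without ATP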
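Assay system – parental CHO cells · Reagent – ATP stimulus · Detection – intracellular calcium via Fluo-8 no-wash fluorescent dye · Evaluation – percent inhibition of ATP-evoked calcium rise, normalized to controls · Controls – ATP wells versus no-ATP DMSO wells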
TRPML3 ag: activates the human TRPML3 channel | 220,000 tested, 0.29% active | AID 1448 | activation, % at 3 µM | HEK293 TRPML3-YFP, Fluo-8 calcium fluorescence; 100% = the carbachol control signal | Q8TDD5;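 active = activation above its plate's cutoff, the mean activation of the plate's test wells plus 3 SD, cut at about 12% in these data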;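 also: 0% = DMSO only wells and 100% = carbachol wells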
Target sequence (Q8TDD5 whole entry, looked up): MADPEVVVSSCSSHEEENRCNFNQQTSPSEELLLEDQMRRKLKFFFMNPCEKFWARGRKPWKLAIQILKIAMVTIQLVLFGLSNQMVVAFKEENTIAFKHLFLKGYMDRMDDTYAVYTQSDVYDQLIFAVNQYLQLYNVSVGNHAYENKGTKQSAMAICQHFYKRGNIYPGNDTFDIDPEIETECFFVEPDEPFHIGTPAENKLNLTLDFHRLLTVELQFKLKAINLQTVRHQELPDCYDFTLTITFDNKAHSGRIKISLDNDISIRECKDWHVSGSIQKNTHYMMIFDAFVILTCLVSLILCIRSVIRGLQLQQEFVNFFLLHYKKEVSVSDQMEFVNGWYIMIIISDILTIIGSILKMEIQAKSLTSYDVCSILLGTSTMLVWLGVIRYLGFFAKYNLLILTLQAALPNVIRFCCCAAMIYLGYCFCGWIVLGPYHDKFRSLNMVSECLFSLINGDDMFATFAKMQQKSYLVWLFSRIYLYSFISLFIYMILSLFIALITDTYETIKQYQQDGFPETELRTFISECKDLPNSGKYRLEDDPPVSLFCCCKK
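Test system – HEK293 line with stable expression of human TRPML3-YFP channel · Control set – carbachol 87 µM final as high control (100%), DMSO as low control (0%) · Signal – Fluo-8 calcium dye fluorescence, ex 470-495, em 515-575 nm · Incubation – 1-h 37 °C dye load, 5-s basal, 120-s post-compound reads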
OX1R HTRF confirm: OX1R (human) antagonism, HTRF confirmed; shares compounds with OX1R antag-1; OX1R-expressing cells, HTRF antagonist assay; inhibition, % at 6.6 µM; 1,800 tested, 49% active; in the data active = inhibition above about 55%;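 also: CHO cells expressing OX1R stimulated with orexin A at about EC80; 0% = agonist challenge alone and 100% = reference antagonist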
CHO-K1 HTRF: counter-screen: parental CHO-K1 HTRF response. inhibition, % at 6.6 µM. parental CHO-K1 cells, HTRF counterscreen. shares compounds with OX1R antag-1. 1,800 tested, 48% active; in the data active = inhibition above about 17%;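 also: 0% = agonist challenge with vehicle and 100% = vehicle alone without agonist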
* hit, by the source's call; ! = not confirmed by another sample.

Screening CCN1C(=O)/C(=C2/C=Cc3cc(C)ccc3N2CC)N(C)C1=S returned OX1R antag-1 134*, OX1R antag-2 -14, zfTRPN1 agonist 0, CHO parental Ca -11, TRPML3 ag 0, OX1R HTRF confirm 54 and CHO-K1 HTRF 79*.
Screening Cc1cc(C(=O)CSc2nc3ccc(Cl)cc3[nH]2)c(C)n1C returned OX1R antag-1 24, OX1R antag-2 -33, zfTRPN1 agonist 1, CHO parental Ca -14 and TRPML3 ag 0.
Screening CCC(=O)N=c1ccn(C2=Nc3ccccc3NC2=C(C#N)C#N)cc1 returned OX1R antag-1 102*, OX1R antag-2 -12, zfTRPN1 agonist 1, CHO parental Ca -4, TRPML3 ag 1, OX1R HTRF confirm 49 and CHO-K1 HTRF 36*.
Screening O=C(NNc1c2ccccc2nc2ccccc12)c1ccc(O)cc1O returned OX1R antag-1 102*, OX1R antag-2 0, zfTRPN1 agonist -3, CHO parental Ca -11, TRPML3 ag -2, OX1R HTRF confirm 84* and CHO-K1 HTRF 20*.
`Cc1ccnc(NC(=O)c2ccc3c(c2)C(=O)N(CC2CCCO2)C3=O)c1` (stereo not given) gave OX1R antag-1 23, OX1R antag-2 -16, zfTRPN1 agonist 0, CHO parental Ca -19 and TRPML3 ag 1.
For O=C(CSc1ccc([N+](=O)[O-])cn1)Nc1ccc2[nH]c(=O)[nH]c2c1 the results were OX1R antag-1 93*, OX1R antag-2 5, CHO parental Ca -3, OX1R HTRF confirm 28 and CHO-K1 HTRF 24*.
CC[n+]1c(/C=C/c2ccc(N(C)C)cc2)ccc2ccccc21 was read as OX1R antag-1 94*, OX1R antag-2 20, zfTRPN1 agonist 0, CHO parental Ca 33, TRPML3 ag 1, OX1R HTRF confirm 82* and CHO-K1 HTRF 103*.
c1ccc(-c2nc(-c3cccs3)[nH]c2-c2ccccc2)cc1 was read as OX1R antag-1 13, OX1R antag-2 -7, zfTRPN1 agonist -1, CHO parental Ca -20 and TRPML3 ag -1.
Screening COc1ccc(C(CCN2CCOCC2)c2c(O)cc(OC)cc2OC)cc1 (stereo not given) returned OX1R antag-1 10, OX1R antag-2 -26 and CHO parental Ca -12.
N#CC(=C=[N-])c1nc2ccccc2nc1-[n+]1ccccc1 was read as OX1R antag-1 98*, OX1R antag-2 7, zfTRPN1 agonist 1, CHO parental Ca -1, TRPML3 ag 1, OX1R HTRF confirm 64*! and CHO-K1 HTRF 79*.
`CCN(C(=O)COC(=O)/C=C/c1cccc(Br)c1)C1CCS(=O)(=O)C1` (stereo not given) gave OX1R antag-1 21, OX1R antag-2 -13 and CHO parental Ca -2.
Screening C=CCn1c(O)c2ccc(C(=O)N=NC(=O)c3ccc(F)cc3)cc2c1O returned OX1R antag-1 43, OX1R antag-2 -20 and CHO parental Ca -9.
O=C(c1ccc(Cl)c(S(=O)(=O)N2CCOCC2)c1)N(c1ccccn1)C1CCCCC1 was read as OX1R antag-1 25, OX1R antag-2 -20, zfTRPN1 agonist -2, CHO parental Ca -13 and TRPML3 ag 0.
`O=C(Nc1cccc(-c2nc3ccccc3s2)c1)c1cccs1` gave OX1R antag-1 81*, OX1R antag-2 7, zfTRPN1 agonist -1, CHO parental Ca -17, TRPML3 ag 1, OX1R HTRF confirm 78* and CHO-K1 HTRF 6.
Screening COCCn1c(SCc2cccc([N+](=O)[O-])c2)nc2ccccc2c1=O returned OX1R antag-1 7, OX1R antag-2 -24 and CHO parental Ca -19.
For Cc1cccc(CCNS(=O)(=O)c2ccc3c(c2)NC(=O)CS3)c1 the results were OX1R antag-1 39, OX1R antag-2 -11 and CHO parental Ca -27.
`Cc1ccc2ncc(NC(=O)c3ccc(F)cc3)c(=O)n2c1` gave OX1R antag-1 91*, OX1R antag-2 -19, zfTRPN1 agonist 1, CHO parental Ca -1, TRPML3 ag 1, OX1R HTRF confirm 29 and CHO-K1 HTRF 33*.
For O=C(N1CCOCC1)N1CCN(S(=O)(=O)c2ccc(F)cc2)CC1 the results were OX1R antag-1 -5, OX1R antag-2 0 and CHO parental Ca -3.

Bioassay records: PubChem BioAssay, The Scripps Research Institute Molecular Screening Center
